Assay results from ChEMBL document CHEMBL1144617, “Quinoxalinylurea derivatives as a novel class of JSP-1 inhibitors” (Bioorg Med Chem Lett, 2007).

The compounds below were run against T1, Dual specificity protein phosphatase 22 (Homo sapiens, UniProt Q9NRW4) (assay: Inhibition of GST-tagged human recombinant JSP1).
T1 sequence (Q9NRW4 whole entry): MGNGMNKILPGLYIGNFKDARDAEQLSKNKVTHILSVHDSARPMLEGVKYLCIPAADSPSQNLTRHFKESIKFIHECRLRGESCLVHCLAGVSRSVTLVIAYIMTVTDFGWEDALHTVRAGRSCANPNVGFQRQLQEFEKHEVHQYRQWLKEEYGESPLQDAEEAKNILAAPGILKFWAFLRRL
Outline: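 Fluorescence kinetic phosphatase assay: 30 nM purified recombinant GST-fused human JSP-1 in 50 mM Bis-Tris pH 6.5, 1 mM EDTA, 1 mM DTT, with 10 µM OMFP as substrate. Hydrolysis followed continuously at excitation 485/emission 535 nm for 3 min; initial rate taken from the linear region of the kinetic curve.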

IC50 [µM]	Compound
> 40	Cc1ccc(-c2nc3ccc(NC(=O)N4CCCC(C(=O)NC5CCCC5)C4)cc3nc2-c2ccc(C)cc2)cc1 (stereo not drawn)
> 40	CCN(CC)C(=O)C1CCCN(C(=O)Nc2ccc3nc(-c4ccccc4)c(-c4ccccc4)nc3c2)C1 (stereo not drawn)
> 40	CCN(CC)C(=O)C1CCCN(C(=O)Nc2ccc3nc(-c4ccc(C)cc4)c(-c4ccc(C)cc4)nc3c2)C1 (stereo not drawn)
> 40	O=C(NC1CCCCC1)C1CCCN(C(=O)Nc2ccc3nc(-c4ccc(F)cc4)c(-c4ccc(F)cc4)nc3c2)C1 (stereo not drawn)
> 40	O=C(Nc1ccc2nc(-c3ccc(Br)cc3)c(-c3ccc(Br)cc3)nc2c1)N1CCCC(C(=O)N2CCCC2)C1 (stereo not drawn)
> 100	COc1nc2ccc(NC(=O)N3CCCC(C(=O)N4CCCCC4)C3)cc2nc1OC (stereo not drawn)
> 100	COc1nc2ccc(NC(=O)N3CCCC(C(=O)NC4CCCCC4)C3)cc2nc1OC (stereo not drawn)
5.55	CCCCN(C)C(=O)C1CCCN(C(=O)Nc2ccc3nc(-c4ccco4)c(-c4ccco4)nc3c2)C1 (stereo not drawn)
2.35	CCCCN(CC)C(=O)C1CCCN(C(=O)Nc2ccc3nc(-c4ccco4)c(-c4ccco4)nc3c2)C1 (stereo not drawn)
2.5	CCCN(CCC)C(=O)C1CCCN(C(=O)Nc2ccc3nc(-c4ccco4)c(-c4ccco4)nc3c2)C1 (stereo not drawn)
> 40	CC(C)NC(=O)C1CCCN(C(=O)Nc2ccc3nc(-c4ccco4)c(-c4ccco4)nc3c2)C1 (stereo not drawn)
8.36	CC(C)CNC(=O)C1CCCN(C(=O)Nc2ccc3nc(-c4ccco4)c(-c4ccco4)nc3c2)C1 (stereo not drawn)
12	CCN(CC)C(=O)C1CCCN(C(=O)Nc2ccc3nc(-c4ccco4)c(-c4ccco4)nc3c2)C1 (stereo not drawn)
3.02	O=C(NC1CCCC1)C1CCCN(C(=O)Nc2ccc3nc(-c4ccco4)c(-c4ccco4)nc3c2)C1 (stereo not drawn)
2.25	O=C(NC1CCCCC1)C1CCCN(C(=O)Nc2ccc3nc(-c4ccco4)c(-c4ccco4)nc3c2)C1 (stereo not drawn)
> 40	O=C(Nc1ccc2nc(-c3ccccc3)c(-c3ccccc3)nc2c1)N1CCCC(C(=O)N2CCCCC2)C1 (stereo not drawn)
> 40	CN(C)C(=O)C1CCCN(C(=O)Nc2ccc3nc(-c4ccco4)c(-c4ccco4)nc3c2)C1 (stereo not drawn)
> 40	CCNC(=O)C1CCCN(C(=O)Nc2ccc3nc(-c4ccco4)c(-c4ccco4)nc3c2)C1 (stereo not drawn)
2.79	CCCCNC(=O)C1CCCN(C(=O)Nc2ccc3nc(-c4ccco4)c(-c4ccco4)nc3c2)C1 (stereo not drawn)
> 40	CCN(CC)C(=O)C1CCCN(C(=O)Nc2ccc3nc(-c4ccc(Br)cc4)c(-c4ccc(Br)cc4)nc3c2)C1 (stereo not drawn)
8.05	CC(C)(C)NC(=O)C1CCCN(C(=O)Nc2ccc3nc(-c4ccco4)c(-c4ccco4)nc3c2)C1 (stereo not drawn)
> 40	CCN(CC)C(=O)C1CCCN(C(=O)Nc2ccc3nc(-c4ccc(F)cc4)c(-c4ccc(F)cc4)nc3c2)C1 (stereo not drawn)
8.39	O=C(Nc1ccc2nc(-c3ccco3)c(-c3ccco3)nc2c1)N1CCCC(C(=O)N2CCCCC2)C1 (stereo not drawn)
